“And” between values parts separate entries of the source, which are not always exact repeats. Equal entries are not always repeated. The source made the active and inactive calls. The rule behind the calls is not given here.
Tests used:
[1] = Displacement of [3H]methyllycaconitine from chimeric alpha-7nAChR Y195F mutant/5HT3A receptor in tsA201 cells; assay type: cell-based, Homo sapiens
Method in brief: (§1)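 tsA-201 cells transiently transfected with 4 µg WT or mutant α7/5-HT3A chimera and assayed 2 days later. Membranes washed twice at 50000g in 50 mM Tris-HCl pH 7.2. Incubated with 0.5 nM [3H]MLA and compound for 2.5 h at room temperature with shaking; nonspecific binding with 5 mM (S)-nicotine. PEI-soaked GF/C filtration, scintillation counting. Ki derived; duplicate, 3–7 experiments.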

[2] = Displacement of [3H]methyllycaconitine from chimeric alpha-7nAChR Y168A mutant/5HT3A receptor in tsA201 cells; assay type: cell-based, Homo sapiens; method in brief: as §1
[3] = molecular target: T1, Neuronal acetylcholine receptor; alpha3/beta4 (Rattus norvegicus, UniProt P04757+P12392); assay: Displacement of [3H]epibatidine from recombinant rat alpha-3-beta-4 nAChr in HEK293 cell line; assay type: cell-based
[4] = Displacement of [3H]methyllycaconitine from chimeric alpha-7nAChR W55A mutant /5HT3A receptor in tsA201 cells; assay type: cell-based, Homo sapiens; method in brief: as §1
[5] = Displacement of [3H]methyllycaconitine from chimeric alpha7nAChR W55Y mutant/5HT3A receptor in tsA201 cells; assay type: cell-based, Homo sapiens; method in brief: as §1
[6] = Displacement of [3H]methyllycaconitine from chimeric alpha7nAChR K145A mutant/5HT3A receptor in tsA201 cells; assay type: cell-based, Homo sapiens; method in brief: as §1
[7] = system: tsA201; assay: Displacement of [3H]methyllycaconitine from chimeric alpha-7nAChR Y188A mutant/5-HT3A receptor in tsA201 cells; assay type: cell-based; details: Homo sapiens; method in brief: as §1
[8] = Antagonist activity at human alpha7 nAChR W149Y mutant co-expressed with human Ric3 in tsA201 cells by FMP assay; assay type: functional, cell-based
[9] = Antagonist activity at human alpha7nAChR Y93A mutant co-expressed with human Ric3 in tsA201 cells by FMP assay; assay type: functional, cell-based
[10] = molecular target: T2, Neuronal acetylcholine receptor subunit alpha-7 (Homo sapiens, UniProt P36544); assay: Displacement of [3H]methyllycaconitine from chimeric alpha7nAChR/5HT3A in tsA201 cells; assay type: cell-based
Target sequence in this assay (P36544 23-502 limits assumed): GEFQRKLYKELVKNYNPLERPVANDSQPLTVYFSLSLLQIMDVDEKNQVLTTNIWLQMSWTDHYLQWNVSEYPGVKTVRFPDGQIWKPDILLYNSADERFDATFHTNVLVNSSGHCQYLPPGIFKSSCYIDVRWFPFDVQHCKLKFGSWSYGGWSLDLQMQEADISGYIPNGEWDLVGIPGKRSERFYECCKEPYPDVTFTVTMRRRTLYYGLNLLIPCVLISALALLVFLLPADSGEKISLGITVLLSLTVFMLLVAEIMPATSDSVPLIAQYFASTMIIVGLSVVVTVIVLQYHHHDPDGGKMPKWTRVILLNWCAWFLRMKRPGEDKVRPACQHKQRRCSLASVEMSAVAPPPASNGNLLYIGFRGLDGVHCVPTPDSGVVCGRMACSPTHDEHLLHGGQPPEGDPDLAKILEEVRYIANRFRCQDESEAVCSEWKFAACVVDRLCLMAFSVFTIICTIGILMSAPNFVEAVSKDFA

[11] = cells; assay type: functional, cell-based; details: Homo sapiens, HEK293
[12] = Displacement of [3H]methyllycaconitine from chimeric alpha-7nAChR D197A mutant/5HT3A receptor in tsA201 cells; assay type: cell-based, Homo sapiens; method in brief: as §1
[13] = molecular target: T3, Glycine receptor subunit alpha-1 (Homo sapiens, UniProt P23415); assay: Antagonist activity at human glycine alpha-1 receptor in HEK293 cells by FMP assay; assay type: functional, cell-based
T3 sequence (P23415 whole entry): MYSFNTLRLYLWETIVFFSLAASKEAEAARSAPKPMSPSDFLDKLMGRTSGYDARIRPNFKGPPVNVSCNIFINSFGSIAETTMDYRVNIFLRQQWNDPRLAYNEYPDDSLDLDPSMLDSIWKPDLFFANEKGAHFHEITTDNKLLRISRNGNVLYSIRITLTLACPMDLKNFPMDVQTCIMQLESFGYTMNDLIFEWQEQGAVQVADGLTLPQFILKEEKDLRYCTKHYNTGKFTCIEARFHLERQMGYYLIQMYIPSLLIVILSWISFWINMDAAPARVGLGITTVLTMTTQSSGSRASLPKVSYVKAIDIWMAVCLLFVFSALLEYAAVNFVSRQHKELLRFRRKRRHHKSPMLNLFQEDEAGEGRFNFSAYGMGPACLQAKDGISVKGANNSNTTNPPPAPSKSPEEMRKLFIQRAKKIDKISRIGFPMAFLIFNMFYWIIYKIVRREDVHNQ

[14] = molecular target: T4, 5-hydroxytryptamine receptor 3A (Homo sapiens, UniProt P46098); assay: Displacement of [3H]GR65630 from human 5HT3A receptor in HEK293 cells; assay type: cell-based
T4 sequence (P46098 whole entry): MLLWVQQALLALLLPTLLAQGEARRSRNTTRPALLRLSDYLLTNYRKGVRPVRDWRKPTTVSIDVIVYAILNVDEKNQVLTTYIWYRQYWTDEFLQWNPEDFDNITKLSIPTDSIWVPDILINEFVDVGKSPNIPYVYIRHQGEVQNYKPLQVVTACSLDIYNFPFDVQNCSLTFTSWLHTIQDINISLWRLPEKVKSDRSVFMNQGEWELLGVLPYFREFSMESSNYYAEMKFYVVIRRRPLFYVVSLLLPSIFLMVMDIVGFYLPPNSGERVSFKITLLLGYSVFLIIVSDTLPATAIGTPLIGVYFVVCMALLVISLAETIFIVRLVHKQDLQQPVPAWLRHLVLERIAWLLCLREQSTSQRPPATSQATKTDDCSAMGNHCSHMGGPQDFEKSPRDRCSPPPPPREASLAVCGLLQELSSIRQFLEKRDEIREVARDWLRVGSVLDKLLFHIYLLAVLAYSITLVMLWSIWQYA

[15] = Antagonist activity at human alpha-7 nAChR Y188A mutant coexpressed with human Ric3 in tsA201 cells by FMP assay; assay type: functional, cell-based
[16] = Displacement of [3H]methyllycaconitine from chimeric alpha7nAChR R79A mutant/5HT3A receptor R79A mutant in tsA201 cells; assay type: cell-based, Homo sapiens; method in brief: as §1
[17] = Displacement of [3H]methyllycaconitine from chimeric alpha7nAChR Y195A mutant/5HT3A receptor in tsA201 cells; assay type: cell-based, Homo sapiens; method in brief: as §1
[18] = Displacement of [3H]methyllycaconitine from chimeric alpha-7nAChR N107A mutant/5HT3A receptor in tsA201 cells; assay type: cell-based, Homo sapiens; method in brief: as §1
[19] = Displacement of [3H]methyllycaconitine from chimeric alpha-7nAChR S150A mutant/5HT3A receptor in tsA201 cells; assay type: cell-based, Homo sapiens; method in brief: as §1
[20] = molecular target: Neuronal acetylcholine receptor; alpha4/beta2 (Rattus norvegicus, UniProt P09483+P12390); assay: Displacement of [3H]epibatidine from rat recombinant alpha-4-beta-2 nAChR in HEK293 cell line; assay type: cell-based
[21] = molecular target: T2, Neuronal acetylcholine receptor subunit alpha-7
Target sequence in this assay (P36544 whole entry): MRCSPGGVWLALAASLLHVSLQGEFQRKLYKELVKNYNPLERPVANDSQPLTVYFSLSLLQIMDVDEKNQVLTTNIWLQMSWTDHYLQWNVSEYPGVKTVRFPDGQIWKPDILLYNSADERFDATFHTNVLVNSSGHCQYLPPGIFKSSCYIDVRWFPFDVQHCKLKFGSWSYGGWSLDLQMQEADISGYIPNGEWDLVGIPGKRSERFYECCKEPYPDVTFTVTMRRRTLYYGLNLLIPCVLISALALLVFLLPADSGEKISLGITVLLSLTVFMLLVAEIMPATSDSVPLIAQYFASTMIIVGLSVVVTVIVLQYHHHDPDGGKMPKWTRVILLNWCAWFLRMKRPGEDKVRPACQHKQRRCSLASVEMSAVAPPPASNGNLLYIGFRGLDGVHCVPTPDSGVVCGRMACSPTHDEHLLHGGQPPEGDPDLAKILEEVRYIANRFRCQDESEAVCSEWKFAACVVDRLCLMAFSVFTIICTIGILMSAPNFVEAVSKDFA

[22] = molecular target: T2, Neuronal acetylcholine receptor subunit alpha-7; assay: Displacement of [3H]methyllycaconitine from human alpha-7 in tsA201 cells coexpressed with 5HT3A receptor; assay type: cell-based
Target sequence in this assay (P36544 whole entry): as above

[23] = Antagonist activity at human alpha-7 nAChR Y195A mutant coexpressed with human Ric3 in tsA201 cells by FMP assay; assay type: functional, cell-based
[24] = system: tsA201; assay: Displacement of [3H]methyllycaconitine from chimeric alpha-7nAChR Y93A mutant/5HT3A receptor in tsA201 cells; assay type: cell-based; details: Homo sapiens; method in brief: as §1
[25] = molecular target: T4, 5-hydroxytryptamine receptor 3A; assay: Antagonist activity at human 5HT3A receptor expressed in HEK293 cells by FMP assay; assay type: functional, cell-based; details: read-out: IC50
[26] = Displacement of [3H]methyllycaconitine from chimeric alpha-7nAChR S148A mutant /5HT3A receptor in tsA201 cells; assay type: cell-based, Homo sapiens; method in brief: as §1
[27] = molecular target: T1, Neuronal acetylcholine receptor; alpha3/beta4; assay: Antagonist activity at rat alpha3beta4 nAChR expressed in HEK293 cells by FMP assay; assay type: functional, cell-based, Homo sapiens; details: read-out: IC50
[28] = system: tsA201; assay: Displacement of [3H]methyllycaconitine from chimeric alpha-7nAChR W149Y mutant/5HT3A receptor W149Y mutant in tsA201 cells; assay type: cell-based; details: Homo sapiens; method in brief: as §1
[29] = system: tsA201; assay: Displacement of [3H]methyllycaconitine from chimeric alpha-7nAChR W55A/Y195A mutant /5HT3A receptor in tsA201 cells; assay type: cell-based; details: Homo sapiens; method in brief: as §1
[30] = molecular target: T2, Neuronal acetylcholine receptor subunit alpha-7; assay: Displacement of [3H]methyllycaconitine from alpha7 nAChR in tsA201 cells co-expressed with Ric3; assay type: cell-based
Target sequence in this assay (P36544 whole entry): as above

[31] = molecular target: T2, Neuronal acetylcholine receptor subunit alpha-7; assay: Antagonist activity at human alpha-7 nAChR in tsA201 cells coexpressed with Ric3 by FMP assay; assay type: functional, cell-based
Target sequence in this assay (P36544 whole entry): as above

[32] = system: tsA201; assay: Displacement of [3H]methyllycaconitine from chimeric alpha-7nAChR W149A mutant/5HT3A receptor in tsA201 cells; assay type: cell-based; details: Homo sapiens; method in brief: as §1
[33] = Displacement of [3H]methyllycaconitine from chimeric alpha-7nAChR K145R mutant /5HT3A receptor in tsA201 cells; assay type: cell-based, Homo sapiens; method in brief: as §1
[34] = molecular target: Neuronal acetylcholine receptor; alpha4/beta4 (Rattus norvegicus, UniProt P09483+P12392); assay: Displacement of [3H]epibatidine from recombinant rat alpha-4-beta-4 nAChr in HEK293 cell line; assay type: cell-based
Sequence of Neuronal acetylcholine receptor; alpha4/beta4 (P09483 whole entry): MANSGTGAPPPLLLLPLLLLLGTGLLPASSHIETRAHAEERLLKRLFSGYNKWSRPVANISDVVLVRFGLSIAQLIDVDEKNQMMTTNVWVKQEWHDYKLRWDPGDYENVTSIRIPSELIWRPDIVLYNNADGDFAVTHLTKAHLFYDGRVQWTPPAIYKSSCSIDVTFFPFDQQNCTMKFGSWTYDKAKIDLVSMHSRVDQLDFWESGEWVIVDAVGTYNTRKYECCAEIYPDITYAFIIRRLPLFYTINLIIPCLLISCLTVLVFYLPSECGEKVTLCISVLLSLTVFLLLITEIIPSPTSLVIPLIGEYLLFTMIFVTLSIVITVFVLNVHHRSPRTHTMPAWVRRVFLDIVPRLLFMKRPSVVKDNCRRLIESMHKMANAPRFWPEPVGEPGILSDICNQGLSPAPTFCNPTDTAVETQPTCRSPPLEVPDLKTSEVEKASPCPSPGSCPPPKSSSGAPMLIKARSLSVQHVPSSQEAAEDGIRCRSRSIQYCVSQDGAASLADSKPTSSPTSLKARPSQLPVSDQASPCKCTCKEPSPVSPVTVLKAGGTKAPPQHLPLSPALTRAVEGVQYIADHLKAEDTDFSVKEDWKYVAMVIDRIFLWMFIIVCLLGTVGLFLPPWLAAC
Sequence of Neuronal acetylcholine receptor; alpha4/beta4 (P12392 whole entry): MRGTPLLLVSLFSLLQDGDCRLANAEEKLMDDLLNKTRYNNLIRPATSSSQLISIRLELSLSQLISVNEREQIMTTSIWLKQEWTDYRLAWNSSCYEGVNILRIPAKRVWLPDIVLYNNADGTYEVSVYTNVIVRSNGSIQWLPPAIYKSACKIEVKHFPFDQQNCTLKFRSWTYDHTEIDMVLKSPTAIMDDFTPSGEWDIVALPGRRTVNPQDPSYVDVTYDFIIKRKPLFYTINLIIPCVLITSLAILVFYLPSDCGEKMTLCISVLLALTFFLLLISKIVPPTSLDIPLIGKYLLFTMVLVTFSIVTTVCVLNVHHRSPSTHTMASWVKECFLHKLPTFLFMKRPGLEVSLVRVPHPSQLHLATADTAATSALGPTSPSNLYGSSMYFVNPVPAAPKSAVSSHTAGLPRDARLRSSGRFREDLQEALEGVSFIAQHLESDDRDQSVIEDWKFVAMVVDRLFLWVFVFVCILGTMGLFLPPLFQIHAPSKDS

T1 sequence (P04757 whole entry): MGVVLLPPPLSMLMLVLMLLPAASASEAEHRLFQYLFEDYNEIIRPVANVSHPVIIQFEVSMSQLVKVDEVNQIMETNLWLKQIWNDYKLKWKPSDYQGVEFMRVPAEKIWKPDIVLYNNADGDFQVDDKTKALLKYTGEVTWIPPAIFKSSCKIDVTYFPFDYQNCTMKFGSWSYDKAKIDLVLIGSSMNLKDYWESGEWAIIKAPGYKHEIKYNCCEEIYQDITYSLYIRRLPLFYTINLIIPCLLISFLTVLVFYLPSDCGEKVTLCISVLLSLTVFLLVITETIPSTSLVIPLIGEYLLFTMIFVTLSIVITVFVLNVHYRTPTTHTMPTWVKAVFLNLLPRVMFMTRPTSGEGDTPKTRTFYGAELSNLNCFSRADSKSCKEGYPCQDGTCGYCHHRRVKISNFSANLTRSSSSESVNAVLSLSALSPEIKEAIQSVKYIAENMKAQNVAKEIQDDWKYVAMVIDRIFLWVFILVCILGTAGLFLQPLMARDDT
T1 sequence (P12392 whole entry): as the sequence (P12392 whole entry) above
Sequence of Neuronal acetylcholine receptor; alpha4/beta2 (P09483 whole entry): as the sequence (P09483 whole entry) above
Sequence of Neuronal acetylcholine receptor; alpha4/beta2 (P12390 whole entry): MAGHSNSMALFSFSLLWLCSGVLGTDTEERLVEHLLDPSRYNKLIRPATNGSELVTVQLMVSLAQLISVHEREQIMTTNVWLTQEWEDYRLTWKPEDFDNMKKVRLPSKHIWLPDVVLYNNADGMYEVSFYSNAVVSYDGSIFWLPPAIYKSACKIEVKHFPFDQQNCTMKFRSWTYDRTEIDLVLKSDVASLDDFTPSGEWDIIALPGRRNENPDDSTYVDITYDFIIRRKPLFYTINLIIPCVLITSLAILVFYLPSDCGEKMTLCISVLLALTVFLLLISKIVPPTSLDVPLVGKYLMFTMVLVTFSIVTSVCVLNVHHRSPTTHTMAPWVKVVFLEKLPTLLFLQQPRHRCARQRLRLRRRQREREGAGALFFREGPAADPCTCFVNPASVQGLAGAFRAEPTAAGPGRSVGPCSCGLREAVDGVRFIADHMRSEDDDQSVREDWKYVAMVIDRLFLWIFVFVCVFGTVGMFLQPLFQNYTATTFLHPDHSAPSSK

C1=CC([N+]23CC[C@@H]4[C@@H]5[C@@H]6[C@@H](OCC=C(C2)[C@@H]6C[C@@H]43)N2c3ccccc3[C@@]34CC[N+]6(C7C=CCCC7)CC7=CCO[C@H]([C@@H]([C@H]23)[C@H]7C[C@@H]46)N5c2ccccc2)CCC1.[Br-].[Br-] (some centres undefined)
Ki [1]: 1.3 µM | pKi [1]: 5.89 | Ki [2]: 1.1 µM | pKi [2]: 5.96 | Ki [3]: 30 µM | Ki [4]: 1.2 µM | pKi [4]: 5.93 | Ki [5]: 0.56 µM | pKi [5]: 6.25 | Ki [6]: 0.32 µM | pKi [6]: 6.5 | Activity [7]: inactive | IC50 ([8]; read-out: IC50): 2.9 µM | IC50 ([8]; read-out: pIC50 (converted)): 2.88 µM | IC50 ([9]; read-out: IC50): 3.7 µM | IC50 ([9]; read-out: pIC50 (converted)): 3.72 µM | Ki [10]: 0.84 µM | pKi [10]: 6.07 | IC50 ([11]; read-out: IC50): > 100 µM | IC50 ([11]; read-out: pIC50 (converted)): > 100 µM | Ki [12]: 1.5 µM | pKi [12]: 5.83 | IC50 [13]: > 100 µM | pIC50 ([13]; hek293): < 4 | Ki [14]: 2.7 µM | IC50 ([15]; read-out: IC50): 5.3 µM | IC50 ([15]; read-out: pIC50 (converted)): 5.13 µM | Ki [16]: 1.3 µM | pKi [16]: 5.89 | Ki [17]: 4.9 µM | pKi [17]: 5.31 | Ki [18]: 0.724 µM | pKi [18]: 6.14 | Ki [19]: 0.55 µM | pKi [19]: 6.26 | pKi ([20]; hek293): < 4 | Ki ([20]; read-out: Ki): > 100 µM | IC50 [21]: 3 µM and 2.95 µM | Ki ([22]; read-out: Ki): 0.72 µM | Ki ([22]; read-out: pKi (converted)): 0.794 µM | IC50 ([23]; read-out: IC50): 3.3 µM | IC50 ([23]; read-out: pIC50 (converted)): 3.31 µM | Activity [24]: inactive | IC50 [25]: 4.4 µM | Ki [26]: 0.4 µM | pKi [26]: 6.4 | IC50 [27]: 30 µM | Activity [28]: inactive | Activity [29]: inactive | Ki ([30]; read-out: Ki): 0.59 µM | Ki ([30]; read-out: pKi (converted)): 0.631 µM | IC50 ([31]; read-out: IC50): 3 µM | IC50 ([31]; read-out: pIC50 (converted)): 3.02 µM | Activity [32]: inactive | Ki [33]: 0.66 µM | pKi [33]: 6.18 | Ki [34]: > 100 µM | pKi ([34]; hek293): < 4

CCN1C[C@]2(COC(=O)c3ccccc3N3C(=O)C[C@H](C)C3=O)CC[C@H](OC)[C@@]34[C@@H]5C[C@H]6[C@H](OC)[C@@H]5[C@](O)(C[C@@H]6OC)[C@](O)([C@@H](OC)[C@H]23)[C@@H]14 [METHYLLYCACONITINE]
Ki [1]: 0.0017 µM | pKi [1]: 8.78 | Ki [2]: 0.0019 µM | pKi [2]: 8.71 | Ki [4]: 0.024 µM | pKi [4]: 7.62 | Ki [5]: 0.0045 µM | pKi [5]: 8.35 | Ki [6]: 0.0039 µM | pKi [6]: 8.41 | Activity [7]: inactive | IC50 ([8]; read-out: IC50): 0.089 µM | IC50 ([8]; read-out: pIC50 (converted)): 10 µM | IC50 ([9]; read-out: IC50): 10 µM | IC50 ([9]; read-out: pIC50 (converted)): 31.6 µM | Ki [10]: 0.0016 µM | pKi [10]: 8.79 | Ki [12]: 0.0055 µM | pKi [12]: 8.26 | IC50 ([15]; read-out: IC50): 1.8 µM | IC50 ([15]; read-out: pIC50 (converted)): 1.82 µM | Ki [16]: 0.0035 µM | pKi [16]: 8.45 | Ki [17]: 0.013 µM | pKi [17]: 7.89 | Ki [18]: 0.0032 µM | pKi [18]: 8.42 | Ki [19]: 0.0035 µM | pKi [19]: 8.45 | IC50 [21]: 0.0083 µM and 0.00832 µM | Ki ([22]; read-out: Ki): 0.0011 µM | Ki ([22]; read-out: pKi (converted)): 0.001 µM | IC50 ([23]; read-out: IC50): 0.32 µM | IC50 ([23]; read-out: pIC50 (converted)): 0.324 µM | Activity [24]: inactive | Ki [26]: 0.0025 µM | pKi [26]: 8.6 | Activity [28]: inactive | Activity [29]: inactive | Ki ([30]; read-out: Ki): 0.0061 µM | Ki ([30]; read-out: pKi (converted)): 0.00631 µM | IC50 ([31]; read-out: IC50): 0.0083 µM | IC50 ([31]; read-out: pIC50 (converted)): 0.00832 µM | Activity [32]: inactive | Ki [33]: 0.0043 µM | pKi [33]: 8.37

— ChEMBL document CHEMBL1148788 (J Med Chem, 2007)
